Compounds with a hit are over-represented: about 4.6% of the library has one in this group of screens.
GPR7 antagonist: blocks human GPR7 receptor signaling. GPR7-expressing cells, fluorescence antagonist assay. 290,000 compounds, 1.1% hits. inhibition, % at 4.4 µM. AID 1861. P48145; in the data active means inhibition above about 16%, passing the limit was not always enough;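 further: cells stimulated with the agonist NPW; 0% = agonist with vehicle and 100% = vehicle without agonist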
TAAR1 antagonist: human TAAR1 antagonism | Q96RJ0 | 360,000 compounds, 1.5% hits | inhibition, % at 3 µM | CHO RD-HGA16 TAAR1, Fluo-8 calcium fluorescence, antagonist;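 active means inhibition above a per-plate cutoff, the mean inhibition of test compounds on that plate plus 3 SD, cut at about 49% in these data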;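 further: 0% = DMSO plus EC80 beta-PEA response and 100% = DMSO alone without agonist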
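Assay system: RD-HGA16 CHO cells with stable hTAAR1 and Gα16 / Reagent: EC80 β-phenethylamine stimulus / Doses: 3 µM, single point / Timing: dye loading 75 min at 37 °C, then 30 min room temperature / Measured by: Fluo-8 intracellular calcium dye fluorescence, real-time kinetic reads / Controls: vehicle wells and EC80 agonist wells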
OX1R antag-1: human HCRTR1 antagonism | 330,000 compounds, 0.43% hits | CHO/OX1R cells, Fluo-8 calcium fluorescence, orexin A | O43613 | inhibition, % at 5 µM;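 active means inhibition above its plate's threshold, mean inhibition of all tested compounds on the plate plus 3 SD, cut at about 37% in these data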;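 further: 0% = orexin A challenge wells and 100% = SB-334867-A antagonist wells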
Target sequence (O43613 whole entry, looked up): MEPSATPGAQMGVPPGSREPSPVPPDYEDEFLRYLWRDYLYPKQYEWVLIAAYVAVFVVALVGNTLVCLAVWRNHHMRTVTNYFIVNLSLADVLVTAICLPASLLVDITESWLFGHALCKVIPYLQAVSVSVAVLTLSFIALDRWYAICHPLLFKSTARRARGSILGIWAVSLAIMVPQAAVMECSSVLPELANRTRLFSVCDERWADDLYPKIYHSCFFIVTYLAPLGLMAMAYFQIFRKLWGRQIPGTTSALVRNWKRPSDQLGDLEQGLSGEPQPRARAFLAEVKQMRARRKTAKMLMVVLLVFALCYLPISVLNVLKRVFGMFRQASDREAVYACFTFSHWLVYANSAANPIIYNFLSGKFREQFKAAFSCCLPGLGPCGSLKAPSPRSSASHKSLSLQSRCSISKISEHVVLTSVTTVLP
OX1R antag-2: antagonists of human orexin 1 receptor (OX1R) | 330,000 compounds, 1.8% hits | O43613 | AID 485270 | OX1R-expressing cells, FRET antagonist read-out | inhibition, % at 6.6 µM; in the data active means inhibition mostly above about 38%, no sharp cut-off; inactive means mostly below about 40%;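 further: 0% = agonist challenge alone and 100% = reference antagonist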
TAAR1 agonist: agonists of human TAAR1; Q96RJ0; CHO RD-HGA16 TAAR1, Fluo-8 calcium fluorescence; vehicle wells 0%, saturating PEA agonist 100%; activation, % at 3 µM; 360,000 compounds, 0.99% hits; AID 624467;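 active means activation above the mean activation of all test compounds in the run plus 3 SD, cut at about 38% in these data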
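Test system: RD-HGA16 (CHO) cells co-expressing Gα16 and hTAAR1 | Doses: Single dose, 3 µM | Schedule: 17-24 h seeding, 75 min 37 °C dye, 30 min RT | Evaluation: % activation from peak over basal fluorescence ratio, DMSO-to-PEA scaled | Technique: Kinetic Fluo-8 calcium fluorescence | Benchmarks: Low control DMSO, high control PEA (EC100)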
CHO parental Ca: counter-screen: ATP calcium response change in parental CHO cells. inhibition, % at 5.6 µM. parental CHO-K1, ATP-induced calcium, Fluo-8 fluorescence. 330,000 compounds, 0.63% hits;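 active means inhibition above that plate's mean sample inhibition plus 3 SD, cut at about 26% in these data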;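 further: 0% = ATP-challenged DMSO wells and 100% = DMSO wells without ATP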
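material = parental CHO cells | also added = ATP as calcium-mobilizing challenge | dosing = single point at 5.6 µM | detection = intracellular calcium via Fluo-8 no-wash fluorescent dye | read-out = % inhibition | benchmarks = low control ATP plus DMSO, high control DMSO only | repeats = one well per compound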
Active calls of the source: *; x = not tested or not shown.

SMILES	GPR7 antagonist	TAAR1 antagonist	OX1R antag-1	OX1R antag-2	TAAR1 agonist	CHO parental Ca
Cc1cc(-c2nc3ccccc3o2)c2ccccc2n1	-9	9	-20	45*	14	-34
O=C(C[n+]1ccc(/C=C/c2ccccc2)cc1)c1ccc2c(c1)OCCO2	-4	-6	-18	23	44*	-15
CCc1ccc(NC(=O)NCc2cccnc2)cc1	6	-13	-14	4	2	-6
NS(=O)(=O)c1ccc(CNC(=O)c2ccncc2)cc1	-11	3	4	3	2	-3
Cc1cc(C)cc(C(=O)OCC(=O)NCc2cccs2)c1	26*	-12	-7	20	1	-8
CCOC(=O)N1CCN(C(=O)CN(Cc2ccccc2)S(C)(=O)=O)CC1	-16	-10	2	15	0	-1
COc1cc2c(cc1NC(=O)Nc1ccc(C)cc1)oc1ccccc12	-7	5	-16	23	2	-15
O=C(NCc1ccccc1)N1CCN(c2ccc(F)cc2)CC1	-11	-9	-18	18	2	-1
CC(C)Cc1nnc(NC(=O)CCC(=O)N2CC(C)CC(C)C2)s1 (centres undefined)	-11	-20	-5	0	3	-13
CCCCN(C)c1c(C)nc2ccc(C(=O)Nc3cc(-c4ccccc4)ccc3OC)cn12	x	-22	x	x	-1	x
COC(=O)[C@]12C[C@H](CC(=O)N3CCCCC3)C(=O)N(Cc3ccc4c(c3)OCO4)C1=C[C@H](C(C)(C)C)O[C@@H]2C	x	-24	x	x	-1	x
Cc1nn(Cc2ccccc2)c(C)c1NC(=O)c1ccc([N+](=O)[O-])cc1[N+](=O)[O-]	3	7	-13	45*	3	-3
Cc1cccc(-c2cc(=O)c(C(=O)O)cn2-c2ccc(F)cc2F)c1	x	-10	5	58*	0	-1
Cc1nccc(-c2cccc(N/N=C(\C#N)C(=O)c3ccccc3)c2)n1	-25	-21	-15	69	3	7
O=C(Nc1ccc(Nc2ccccc2)cc1)c1ccc(Br)cc1	-15	3	-7	13	5	6
COc1ccccc1-[n+]1c(C)cc(/C=C2\Sc3ccccc3N2C)cc1C	5	30	62*	39	22	69*
COCCN(C(=O)COC(=O)c1ccccc1NCc1ccco1)c1c(N)n(Cc2ccccc2)c(=O)[nH]c1=O	x	-5	-8	42*	0	-21
CN(Cc1c(C(=O)N/N=C/c2c(F)cccc2Cl)nnn1-c1nonc1N)C1CCCCC1	x	-1	x	x	0	x
COC(=O)c1ccccc1-c1ccc(/C=N/NC(=O)c2cc3ccccc3o2)o1	1	55*	-22	36	10	-15
CCN(CC)S(=O)(=O)c1cccc(NC(=O)COC(=O)c2[nH]c(C)c(C(C)=O)c2C)c1	x	55*	x	x	17	x
Cc1ccc(NC(=O)c2cc3c(s2)CCCC3)cc1S(=O)(=O)Nc1ccccc1Cl	-11	24	6	70*	1	-1
CC1(C)CC[C@]2(C(=O)O)[C@H](O)C[C@]3(C)C(=CCC4[C@@]5(C)C[C@H](O)[C@H](O)[C@@](C)(CO)C5CC[C@]43C)[C@@H]2C1 (some centres undefined)	x	-22	24	7	1	74*
CC(C)N(C(=O)CSc1nc2ccccc2n1-c1ccccc1)C(C)C	7	-10	-23	55*	1	-31
COCc1c(C(=O)OCc2nc(N)nc(Nc3ccccc3C)n2)oc2ccccc12	1	0	16	47*	11	-25
COc1ccc(NC(=O)CSc2nnc3ccc(-c4ccncc4)nn23)cc1	x	-4	-21	26	0	-10
CC1(C(=O)NS(=O)(=O)c2ccc3c(c2)CCO3)CCN1C(=O)CCC1CCCC1 (centres undefined)	x	-9	x	x	1	x
COc1ccc(/C=C/C(=O)NC(=S)Nc2ccccc2)cc1OC	-7	11	-16	2	1	-4
COC(=O)c1ccc(Cn2c(C)c(C(=O)NCc3ccc([N+](=O)[O-])cc3)sc2=O)o1	x	38	x	x	21	x
Cc1ccc(CN2C(=O)c3ccccc3C2c2nnnn2C(C)C)cc1 (centres undefined)	x	8	x	x	0	x
COc1cccc(Cn2c(N)c(C#N)c3nc4ccccc4nc32)c1OC	0	6	2	46*	4	-11

Screening data: PubChem, The Scripps Research Institute Molecular Screening Center
